Sampled rows, rich in hits. Any-hit rate of the full collection: about 2.1%.
hiPSC survival = hiPSC single-cell survival enhancement. ATPlite luminescence; 100% = ROCK inhibitor wells, 0% = DMSO. survival enhancement, % at 20 µM. 360,000 tested, 0.044% active; in the data active = survival enhancement above about 18%;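 note: cells exposed to compounds for 16 hours before the ATP read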
Cardio protect = protects H9c2 cardiomyocytes from peroxide injury; 360,000 tested, 0.63% active; protection from H2O2 cell death, % at 20 µM; H2O2 injury protection, ATPLite, 2 h;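 active = compounds giving at least 50% protection of heart cells from peroxide-induced death in the single-dose screen, raw or plate-pattern-corrected value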
CRFR2-BP antag = blocks CRF-induced signaling of the CRF-BP/CRF-R2 complex; HEK293 CRF-R2/CRF-BP, CRF-induced calcium fluorescence; inhibition, % at 11.8 µM; 350,000 tested, 0.59% active; AID 588475;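 active = inhibition of the ligand-induced calcium signal above about 50% at the single tested concentration, limit read from the data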
CRFBP-R2 agonist = CRF-BP/CRF-R2 complex agonism; activation, % at 13.2 µM; HEK293 CRF-R2/CRF-BP, calcium dye fluorescence (FLIPR); percent of saturating CRF peptide response; 350,000 tested, 0.46% active;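 active = activation of at least 50%, plus an integration ratio under a set limit after plate pattern correction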
MIN6 prolif-1 = induces beta-cell replication in MIN6 cells; MIN6 cells proliferation, ATPlite luminescence, 48 h; cells starved in 0.2% serum; 100% = growth in 10% serum; proliferation, % at 10 µM; 330,000 tested, 0.29% active;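 active = compounds whose signal lies at least 3.5 SD above the mean of all wells on their plate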
UCH37 inh = inhibitors of human deubiquitinating enzyme UCH37. 330,000 tested, 0.33% active. AID 588478. inhibition, % (concentration not given with the values). purified proteasome/UCH37, Ub-AMC cleavage fluorescence;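 active = mean inhibition over replicate wells above about 20%, limit read from the data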
Target sequence (Q9Y5K5 whole entry, looked up): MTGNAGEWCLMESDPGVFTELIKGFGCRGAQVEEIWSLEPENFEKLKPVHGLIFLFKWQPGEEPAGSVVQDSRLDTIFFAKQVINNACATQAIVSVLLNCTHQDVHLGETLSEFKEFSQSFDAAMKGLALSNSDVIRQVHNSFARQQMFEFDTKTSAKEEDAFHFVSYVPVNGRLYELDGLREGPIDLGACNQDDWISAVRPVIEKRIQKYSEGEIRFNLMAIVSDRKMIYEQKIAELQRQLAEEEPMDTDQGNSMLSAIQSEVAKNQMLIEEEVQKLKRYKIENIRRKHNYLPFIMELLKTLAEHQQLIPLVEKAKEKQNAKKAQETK
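Material: Human UCH37 enzyme supplied as purified proteasome complex | Schedule: 30 min preincubation with enzyme, 25 min cleavage at room temperature | Detection: AMC fluorescence 355/460 nm | Measure: % inhibition of Ub-AMC cleavage fluorescence | Controls: Wells without proteasome as full block, compound-free enzyme plus substrate as uninhibited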
MIN6 prolif-2 = confirmation of inducers of beta-cell replication in MIN6 cells; shares compounds with MIN6 prolif-1; MIN6 beta-cell proliferation, ATPlite luminescence, 48 h; cells kept in 0.2% serum; scaled between 0.2% and 10% serum; proliferation increase, % at 50 µM; 920 tested, under 10 active; AID 463095;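 active = proliferation increase above 40% at any of the four tested concentrations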
A number is an active result; i = inactive; nt = not tested or not shown.

SMILES	hiPSC survival	Cardio protect	CRFR2-BP antag	CRFBP-R2 agonist	MIN6 prolif-1	UCH37 inh	MIN6 prolif-2
O=C(N/N=C/c1cc([N+](=O)[O-])ccc1O)c1cc(-c2ccccc2)nc2ccccc12	i	i	i	i	i	nt	nt
CCOc1cccc(C=NN2CCN(c3ccc(Cl)cc3)CC2)c1O	nt	nt	nt	nt	nt	i	nt
Cc1ccc2c(c1)cc(CN(Cc1ccc3c(c1)OCO3)C(=O)c1ccccc1)c1nnnn12	i	i	i	i	8.0	i	i
COc1ccc(COn2c(=O)c(C)[n+]([O-])c3ccccc32)cc1OC	i	i	i	i	5.1	i	i
Fc1ccc(-n2c(-c3ccc4ccccc4n3)n[nH]c2=S)cc1	i	i	i	i	7.9	nt	i
O=C(c1ccco1)N1CCN(c2ncnc3scc(-c4ccccc4)c23)CC1	i	i	i	i	i	i	nt
Cc1nc(-c2cccc(NC(=O)C(C)Oc3ccccc3)c2)cs1 (stereo not drawn)	i	i	i	i	i	i	nt
Oc1ccccc1C=NCCN=Cc1ccccc1O	i	i	i	i	i	i	nt
COCCNC(=O)C(c1ccc(F)cc1)N(Cc1cccs1)C(=O)CCC(=O)Nc1ccccn1 (stereo not drawn)	i	i	i	i	5.5	i	i
COc1ccc(CS(=O)(=O)CC(C)(O)c2ccccc2Cl)cc1 (stereo not drawn)	i	i	i	i	8.9	nt	i
CCOC(=O)C1CCCCN1Cc1ccc(OC)c(OC)c1 (stereo not drawn)	i	i	i	i	8.0	i	i
CCNC(=S)NN=C(C)c1ccc(N2CCOCC2)cc1	nt	nt	nt	nt	nt	i	nt
CCOC(=O)c1c(S(=O)(=O)NCCc2ccccc2)c(C)n(C)c1C	i	i	i	i	11.7	i	i
Nc1nonc1-n1nnc(C(=O)NN=Cc2cccs2)c1CSc1ccccc1	nt	nt	nt	nt	nt	i	nt
Cc1ccccc1-c1nc(CN2CCN(C(=O)c3ccco3)CC2)c(C)o1	i	i	i	i	8.9	i	i
CC(C)(C)C(=O)ON=C1C(=O)N(c2ccccc2)c2ccccc21	nt	nt	nt	nt	nt	i	nt
CCSc1nc(N2CCOCC2)c2c(c1C#N)CC(C)(C)N(C)C2	i	i	i	i	i	i	nt
Cn1c(SCC(=O)N/N=C/c2ccc([N+](=O)[O-])s2)nnc1-c1ccccc1	i	i	i	i	i	nt	nt
Cc1ccc(CC(=O)NN=Cc2ccc3c(c2)OCO3)cc1	nt	nt	nt	nt	nt	i	nt
CCOn1c(=O)c(-c2cc3ccccc3o2)[n+]([O-])c2ccccc21	i	i	i	i	6.8	i	i
Cc1ccc(C2=CC(c3ccccc3)n3ncnc3N2)cc1 (stereo not drawn)	i	i	i	i	12.1	nt	i
O=C(CCC(=O)Nc1ccccc1Cl)NN=Cc1ccccc1	nt	nt	nt	nt	nt	i	nt
COCCCn1c(-c2ccc(OC)cc2)nc2c1c(=O)[nH]c(=O)n2Cc1ccccc1	i	i	i	i	0.0	i	i
COc1cccc(/C=N/n2c(C3CCCCC3)n[nH]c2=S)c1	i	i	i	i	6.9	nt	i
Cc1cc(NC(=O)CCC(=O)N(Cc2cccs2)C(C)(C)C(=O)NC2CCCCC2)no1	i	i	i	i	6.2	i	i
SMILES	hiPSC survival	Cardio protect	CRFR2-BP antag	CRFBP-R2 agonist	MIN6 prolif-1	UCH37 inh	MIN6 prolif-2
CC1=NN(/C(=N/c2nnc(C)s2)Nc2ccccc2)[C@H](c2cccc3ccccc23)S1	nt	nt	nt	nt	nt	i	nt
CC1(C)CC(=O)C2=C(C1)NC(=O)NC2c1ccccc1 (stereo not drawn)	i	i	i	i	i	i	nt
COc1ccc(OC)c(NC(=O)CCn2cccc2)c1	i	i	i	i	7.5	i	i
Cn1cccc1CC(=O)NN=Cc1ccc(Cl)cc1	nt	nt	nt	nt	nt	i	nt
O=C(c1ccco1)N1CCN(c2ccc([N+](=O)[O-])c(N3CCOCC3)c2)CC1	i	i	i	i	9.7	i	i
Cc1ccsc1C(C(=O)NC(C)(C)C)N(Cc1ccco1)C(=O)c1csnn1 (stereo not drawn)	i	i	i	i	10	i	i
CCc1nc(N)c(C#N)c(-c2ccco2)c1C	i	i	i	i	7.1	i	i
COc1cc(CN2C[C@@H](CO)O[C@@H](n3cnc4c(NC5CCC5)ncnc43)C2)cc(OC)c1OC	i	i	nt	nt	nt	nt	nt
Cc1ccc(OCCN2C(=O)NC3(CCc4ccccc4C3)C2=O)cc1 (stereo not drawn)	i	i	i	i	7.2	i	i
Cc1ccc(C=NNc2cn[nH]c(=O)c2Cl)cc1	nt	nt	nt	nt	nt	i	nt
O=C(c1ccc2c3c(cccc13)CC2)N1CCOCC1	i	i	i	i	5.3	i	i
O=C(NN=Cc1cc([N+](=O)[O-])ccc1O)c1cccc(N2CCCC2=O)c1	nt	nt	nt	nt	nt	i	nt
CC(C)(C)c1ccc(C=NNC(=S)NC2CCCCC2)cc1	nt	nt	nt	nt	nt	i	nt
Cc1cc(Br)c(NC(=O)COC(=O)C2CCCCC2)c(Br)c1	i	i	i	i	10.6	i	i
Cc1ccc(C(=O)OCC(=O)Nc2sccc2C(N)=O)cc1NC(=O)c1ccco1	i	94.0	i	i	6.1	i	i
Cn1c2ccccc2c2cc(C=NNC(=O)c3cc(O)cc(O)c3)ccc21	nt	nt	nt	nt	nt	i	nt
O=c1nc(Oc2ccccc2)nc2ncccn12	i	i	i	i	nt	nt	nt
O=C(CN1CCC(Cc2ccccc2)CC1)N1CCc2ccccc2C1	i	i	i	i	9.0	i	i
CCCCC(OC(=O)CN1C(=O)COc2ccccc21)C(=O)NC1CCCCC1 (stereo not drawn)	i	i	i	i	10.9	i	i
CCOC(=O)c1c(-c2cccs2)csc1NC(C)=O	i	i	i	i	12.7	i	i
O=c1[nH]c2ccc(Cl)cc2c(=O)n1Cc1ccco1	i	i	i	i	7.2	i	i
O=C(NN1C(=O)/C(=C/C=C/c2ccco2)SC1=S)c1ccccc1O	i	i	i	i	i	i	nt
C=CCNc1nc(Cl)nc(Nc2ccccc2)n1	i	i	i	i	i	i	nt

Screens from PubChem.
